# Source: PubChem BioAssay (The Scripps Research Institute Molecular Screening Center)
# LYPLA2 counter: blocks human lysophospholipase 2, a PME1 counter-screen. recombinant LYPLA2, FP-Rh probe fluorescence polarization. inhibition, % at 5.9 µM. 320,000 tested, 0.38% active. O95372;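 active = inhibition above the screen-wide mean plus 3 SD, limit set per campaign, cut at about 26% in these data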;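 also: 0% = LYPLA2 with DMSO and 100% = wells lacking LYPLA2 enzyme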
# RBBP9 inhibitor: inhibitors of human serine hydrolase RBBP9. 220,000 tested, 0.2% active. recombinant RBBP9, FP-Rh probe fluorescence polarization. AID 1515. inhibition, % at 7.94 µM. O75884;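 active = inhibition above the campaign mean of all tested compounds plus 3 SD, cut at about 14% in these data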;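 also: plate controls were DMSO wells with RBBP9 for no effect and wells lacking RBBP9 protein for full effect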
# Target sequence (O75884 whole entry, looked up): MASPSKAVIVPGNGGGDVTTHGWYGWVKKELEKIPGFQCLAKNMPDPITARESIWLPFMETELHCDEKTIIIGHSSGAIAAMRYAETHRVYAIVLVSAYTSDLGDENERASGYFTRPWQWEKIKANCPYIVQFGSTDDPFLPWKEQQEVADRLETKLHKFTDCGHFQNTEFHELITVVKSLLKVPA
#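 system = RBBP9 protein | input = RBBP9 at 2.5 µM in dispensed solution, before mixing | measured by = fluorescence polarization (mP), excitation 525 nm, emission 598 nm | incubation = enzyme-compound preincubation 30 min, then probe labeling 45 min, 25 °C | buffer or medium = Tris-NaCl-Pluronic buffer, pH 8.0 | compound = single dose 7.94 µM | also added = FP-Rh probe, 375 nM dispensing solution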
# LYPLA1 counter: blocks human lysophospholipase 1, a PME1 counter-screen; O75608; recombinant LYPLA1, FP-Rh probe fluorescence polarization; inhibition, % at 5.9 µM; 320,000 tested, 0.16% active;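 active = inhibition above the mean of all tested compounds plus 3 SD, set per campaign, cut at about 14% in these data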;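 also: inhibitors block serine hydrolase probe labeling of LYPLA1 so polarization falls; 0% = enzyme with DMSO and 100% = wells lacking LYPLA1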
# Fam108B inh: Fam108B inhibition, counter-screen for RBBP9 inhibitors; recombinant Fam108B, FP-Rh probe fluorescence polarization; inhibition, % at 9.51 µM; 300,000 tested, 0.33% active;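 active = inhibition above the screen mean inhibition plus 3 SD, computed separately per campaign, cut at about 18% in these data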;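 also: inhibitors lower polarization as less probe binds the enzyme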
# PME-1 primary: PME-1 (human) inhibition; recombinant PME-1, FP-Rh probe fluorescence polarization; inhibition, % at 5.9 µM; AID 2130; Q9Y570; 320,000 tested, 0.53% active;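 active = inhibition above the campaign mean of all compounds plus 3 SD, cut at about 26% in these data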;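 also: competitive labeling of PME-1 active site by serine hydrolase directed probe; 0% = PME-1 with DMSO and 100% = wells lacking PME-1 enzyme; inhibitors block probe labeling so polarization falls and inhibition rises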
# Target sequence (Q9Y570 whole entry, looked up): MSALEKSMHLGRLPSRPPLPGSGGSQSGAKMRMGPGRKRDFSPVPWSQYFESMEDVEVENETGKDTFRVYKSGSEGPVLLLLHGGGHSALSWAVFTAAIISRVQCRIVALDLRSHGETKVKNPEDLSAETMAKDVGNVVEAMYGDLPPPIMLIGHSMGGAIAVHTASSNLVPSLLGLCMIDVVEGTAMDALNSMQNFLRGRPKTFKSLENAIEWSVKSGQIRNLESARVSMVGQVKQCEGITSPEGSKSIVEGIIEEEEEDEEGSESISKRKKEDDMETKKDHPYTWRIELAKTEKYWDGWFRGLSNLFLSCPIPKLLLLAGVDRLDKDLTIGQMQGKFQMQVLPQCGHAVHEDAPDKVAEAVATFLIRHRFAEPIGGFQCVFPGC
# RBBP9 inh conf: confirmation of human RBBP9 inhibitors | AID 1537 | 410 tested, 36% active | inhibition, % at 7.94 µM | shares compounds with RBBP9 inhibitor | recombinant RBBP9, FP-Rh probe fluorescence polarization;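 active = inhibition above the hit cutoff derived for the primary screen, cut at about 15% in these data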;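 also: 0% = RBBP9 with DMSO and 100% = wells lacking RBBP9 protein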
# Numbers without * were called inactive; x = no result given. Compounds with a hit are over-represented: about 0.99% of the library has one in this group of screens.
SMILES,LYPLA2 counter,RBBP9 inhibitor,LYPLA1 counter,Fam108B inh,PME-1 primary,RBBP9 inh conf
CC(C)c1ccccc1NC(=O)CNCCc1ccc(C(F)(F)F)cc1,-1,17*,2,3,26,4
CCOc1ccc(N=Nc2c(N)[nH][nH]c2=O)cc1,-3,7,-1,-1,-2,x
Oc1[nH]c2ccc(Br)cc2c1N=NC(=S)Nc1ccc(F)cc1,-9,-3,-9,5,13,x
Cc1nn(-c2ccccc2)nc1C(=O)c1c(C)[nH]n(-c2ccccc2)c1=O,6,15*,0,-5,1,1
O=C(c1ccc(CS(=O)c2cccc(Cl)c2)o1)N1CCCCCC1 (stereo not drawn),-8,x,-6,-2,0,x
COc1ccc(OCc2nn3c(-c4ccccn4)nnc3s2)cc1,2,15*,-5,0,6,1
COc1ccc(N(C(=O)c2ccncc2)S(=O)(=O)c2cccc([N+](=O)[O-])c2)cc1,-1,x,-4,1,2,x
Cc1nc(SCC(=O)c2ccccc2)c(C#N)c(-c2ccco2)c1C(=O)NCc1ccco1,-10,8,-4,-1,2,x
COc1ccc2cc3cc(C(=O)NCc4ccco4)oc3nc2c1,5,-4,-5,-2,-12,x
COc1ccc(C(=O)NC(=S)Nc2ccc(NC(=O)c3ccco3)cc2)cc1[N+](=O)[O-],6,-3,-1,-7,-6,x
CC(C)(C)c1ccc(C(=O)C2CCCN(C(=O)CN3CCCC3=O)C2)cc1 (stereo not drawn),1,0,-3,-2,1,x
COC(=O)COc1cccc2c(=O)n(CC(=O)NCCc3ccccc3)ccc12,0,18*,3,5,12,12
CC(C)CC(=O)O/N=C1\C(=O)N(Cc2ccc(Cl)cc2)c2ccc([N+](=O)[O-])cc21,43*,24*,10,43*,35*,46*
Cn1nccc1C(=O)N1CCN(c2cccc(C(F)(F)F)c2)CC1,2,x,-3,-3,5,x
CCOC(=O)C1=C(C)N=c2s/c(=C\c3cccc(OCC(=O)O)c3)c(=O)n2C1c1ccccc1OC (stereo not drawn),2,x,2,2,1,x
C=CCN=c1scc(-c2ccco2)n1/N=C/c1ccc(O)c(O)c1O,-11,48*,-10,-6,29*,84*
O=c1oc2c(-c3ccc([N+](=O)[O-])cc3)cc(O)cc2s1,3,43*,-5,1,4,8
O=C1c2ccccc2-c2onc3ccc(N4CCCC4)c1c23,x,46*,x,x,x,16*
CC(=O)NC(=S)Nc1cccc([N+](=O)[O-])c1,3,17*,6,-3,-7,1
CCOC(=O)c1c(C)oc2c(CC(=O)c3ccccc3)c(Cl)c(O)c(O)c12,5,16*,-3,2,10,13
COc1ccc(N/C=C(\C#N)S(=O)(=O)c2ccc(OC)cc2)cc1,1,x,-1,-3,0,x
CCOC(=O)C1=C(C)NC(=S)NC1c1ccsc1 (stereo not drawn),2,3,0,2,4,x
O=C(/C=C/c1ccco1)N1CCN(S(=O)(=O)/C=C/c2ccccc2)CC1,-3,-3,2,-1,1,x
Cc1ccccc1NC(=O)c1sc2nc3c(c(-c4ccco4)c2c1N)CCCC3,6,15*,-4,4,7,7
O=Nc1c(-c2cccc([N+](=O)[O-])c2)nc2ncccn12,6,21*,4,5,10,24*
SMILES,LYPLA2 counter,RBBP9 inhibitor,LYPLA1 counter,Fam108B inh,PME-1 primary,RBBP9 inh conf
Oc1ccc(NC(=S)N=Nc2c(O)[nH]c3ccc(Br)cc23)cc1,x,53*,x,x,x,22*
Cc1ccc(-n2c(C)nn(Cc3ccc([N+](=O)[O-])cc3)c2=O)cc1,17,-1,3,4,10,x
CN1C[C@@H]2C(c3ccc(Cl)nc3)C3(c4ccccc4)CC2(C3)[C@H]1c1ccccc1 (stereo partly drawn),0,x,1,-2,-2,x
Oc1ccccc1/C=N/Nc1nc2ccccc2o1,0,-5,0,5,21,x
COc1ccc(OC)c(CCNC(=O)Cn2cccc2C(=O)c2ccccc2)c1,7,x,4,0,-2,x
COc1ccc(OC)c(Nc2cc(C)nc3ccc(C)cc23)c1,-2,x,-1,-3,3,x
Oc1ccc(/C=N/NC(=S)Nc2cccnc2)c(O)c1O,x,42*,x,x,x,52*
CN1CCN(NC(=O)CC(C)(C)C)CC1,-5,4,1,-2,3,x
O=C(C1CCN(S(=O)(=O)c2cccs2)CC1)N1CCN(c2ccccc2)CC1,8,-3,1,3,14,x
COc1ccccc1CNCc1cccc(Oc2ccccc2)c1,0,-10,0,2,2,x
Cc1nc2ccc(NC(=O)c3ccc([N+](=O)[O-])cc3)cc2[nH]1,4,x,2,-2,-4,x
O=C(NCc1ccco1)C1CC(c2cccc([N+](=O)[O-])c2)=NO1 (stereo not drawn),0,17*,1,-1,3,4
CCOC(=O)C(C(C)=O)c1c(Br)c(O)c(O)c2c(C(=O)c3ccc(C)cc3)coc12 (stereo not drawn),3,24*,-5,6,0,17*
CN(C)c1ccc(Nc2nc(-c3cccnc3)cs2)cc1,0,20*,3,-3,2,22*
O=C(CNC(=O)c1ccc(S(=O)(=O)N2CCCC2)cc1)N/N=C/c1ccc(Cl)cc1,6,-7,-2,-5,-12,x
Cc1ccc(NCCCCO)cc1C,4,17*,0,-2,2,7
CCN(c1ccccc1)S(=O)(=O)c1ccc(OC)c(NC(=O)CNC)c1,-4,0,0,-5,-4,x
O=C(O)/C=C/c1cn(Cc2ccccc2)nc1-c1ccc(Cl)cc1,0,-11,-4,6,-8,x
CCOc1ccc(-c2cc(N3C(=O)Nc4ccccc4N3O)on2)cc1,-4,16*,1,2,-3,4
O=C1c2cc([N+](=O)[O-])cc3cc([N+](=O)[O-])cc(c23)C(=O)N1c1ccccn1,4,15*,-1,6,-1,10
CC(C)c1cc(Nc2cccc(O)c2)cc(C(C)C)c1O,-4,16*,-5,14,11,-8
CCOC(=O)c1nn(-c2ccc(C)c(C)c2)c(=O)c2c(N)scc12,2,18*,4,5,-1,38*
O=C(C1COc2ccccc2O1)N1CCCC1 (stereo not drawn),3,15*,4,3,0,7
COc1ccc(/C=C/C(=O)NC(=S)NNC(=O)Cc2cccs2)cc1OC,-7,15*,-3,0,0,9
CC(=O)N1CC(=O)N(Cc2ccccc2)/C(=C/c2ccccc2)C1=O,-3,-4,0,-4,3,x
c1ccc(CSc2ncnc3ccccc23)cc1,25,6,1,2,0,x
